# Reference: the EternaBench riboswitch data
# Test system: MS2 coat protein
# Assay: apparent Kd, MS2 coat protein; higher = weaker binding; RNA-MaP array; FMN 200 µM where present
# How it was run: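 The apparent Kd is the median of filtered binding-curve fits, one per cluster, to green signal normalised to red-channel RNA signal and control-cluster median Fmax. The clusters were on Illumina sequencing chips, and stalled E. coli RNA polymerase had transcribed the designs on them. Titration used SNAP-549-labelled MS2 coat protein from 0.7 or 1.5 nM, doubling to 3 µM, without and then with constant ligand, in 100 mM Tris-HCl pH 7.5, 80 mM KCl, 4 mM MgCl2, BSA, DTT, yeast tRNA and Tween-20.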
# [1] = designed as: OFF switch for flavin mononucleotide, no ligand
# [2] = ligand present: flavin mononucleotide, designed as: OFF switch for flavin mononucleotide
# [3] = designed as: ON switch for flavin mononucleotide, no ligand
# [4] = ligand present: flavin mononucleotide, designed as: ON switch for flavin mononucleotide
Sequence,apparent Kd [1] [nM],apparent Kd [2] [nM],apparent Kd [3] [nM],apparent Kd [4] [nM]
AAACAGUACGAGAAGGGCUACAUGAGGAUCACCCAUGUAGACGGUCGUGUGGCAGGAUAUCGAACACACCCAAAACGGUGCGUU,5.9,7.43,,
GUGAACAUGAGGAUCACCCAUGUAGCUCACUGCCAGUGGCUACAGGAUAUAGCACCUCGAGAGUGCUAGAAGGGUGGCCUAGAA,,,106,33.9
AAUAUGUUGCAGAAGGUUAUAUUUAUUUAGUACCUCAUGACAUGAGGAUCACCCAUGUUUUUGUUGAAGGAUAUGCAAUAUAUU,17.1,13.7,,
UAGUAUAAGGGCAUUAAACAUGAGGAUCACCCAUGUACGUUAGAGGAUAUGCAUUACAGUUGAAAGUAGAAGGUUAGAGAAGGG,45.6,50.1,,
GUACGUGGACAGAAGGCGACAUGAGGAUCACCCAUGUUGGCUCGGGUAUGACCAAUCCGCAUGAUUGAGGAUAUGUCUGCGGGC,9.07,62.4,,
CAGAAGUCAGGAUAUGCAUGGCGGGACUUGCGUCGUGGCGUGCAGAAGGGACAUGAGGAUCACCCAUGUGGAGC,118,182,,
GUGUUACAUGAGGAUCACCCAUGUGAGGAUAUCAUGCUUCGUAGUAAACUACGAAGUGUGAGAAGGCACAUGAC,265,806,,
UGGUCAUGAUCAGGAUAUUAACAUGGGCUACAUUAAGAAGGGAUAGUGAGAUACGAACUACAUGAGGAUCACCCAUGUGUUGUU,,,68.7,55.4
UUGUACGUCGUAGGAUAUGUAGGAUAUUCCUACAUGAGGAUCACCCAUGUUGACAUGGAAGAAGGACAGAAGGACGAUGUCCAU,,,429,7.83
AUGGACGUCGUAGGAUAUGUAGGAUUCUCCUACAUGAGGAUCACCCAUGUUGACAUGGAGGACGGACAGAAGGACGGUGUCCAU,,,13.2,5.31
UAUUUUGAAGUAGGAUAUCAACACACAUGAGGAUCACCCAUGUUAGAUGUGGAUGUUGUAUGUUAUGAGAAGGACUUCGAUUCG,20.6,76.4,,
AAACACGGACAUGAGGAUCACCCAUGUGGCGAUAGCCUUGGGAGAAGGUAUAAAUAAAAUAAUAAUUAGGAUAUUCAUACCGUG,,,275,108
CACCCUGAUGUCAGGAUAUGCGCGUCGCGCCUCGAGCAGAAGGGACAUGAGGAUCACCCAUGUUGUCUCUUGGG,48.9,98.7,,
GGUCCGCACUAGAAGGGUGACAUGAGGAUCACCCAUGUGCACUUCCGCUCUUAGCGGAAAGUGCCACAGGAUAUAGUGUGGAUU,,,80.6,20.3
GUUUAGUGAGGAUAUGUGGCGUCGAUCGAGCGCGGUCUGCUACAGAAGGCACAUGAGGAUCACCCAUGUUUCUC,258,371,,
AGGUUGUGAGGAUAUUAGUUUUAUGAUUGGAGGAGUUUGGCUGAGAAGGCACAUGAGGAUCACCCAUGUAGAUC,61.9,124,,
AGUUAAUAUCGAGGAUAUGUCUAGACACAUGAGGAUCACCCAUGUAUGUGUAUAGAAGGCGAUAUUAACAGCAUGUUACAUGCC,,,37.2,15.6
AAGUCAGCAGGAUAUGCGAUGGUGUACUAGGUAGUUUGCCCACAUGAGGAUCACCCAUGUAGAAGGGCUGGCUA,14.7,21.4,,
GCAUGUCUUAAGGAUAUGCUUUGGCGUGAGCCGGCAGAAGGUAAGACAUGAGGAUCACCCAUGUUUUCCUAAAA,20.5,140,,
AAUUAAUUGUAGAAGGUACUUAAUUAUGUUAUGUAAGGAUAUACGUAAUUAUUACGUCUUGUAUGACAUGAGGAUCACCCAUGU,,,12.9,11
UGCUACAUGAGGAUCACCCAUGUAAUGUGGGAUUCGUUAGGACAGGAUAUGAUUGUAUAGUUUUUUCAGAAGGGUCAUUACUUU,69.2,135,,
GGUCCAUCAUGAGGAUAUGGCACCUUAUUGGUGCCAGAAGGCAUGUCUAUAGACAUGAGGAUCACCCAUGUAAUAAAGUGGACC,,,922,49.3
CUCUGCCGGCAGGAUAUUAGGUUACGAUGACGUUGAGAAGGGCUGACAUGAGGAUCACCCAUGUAGGGCUCCAU,18.8,24.5,,
GCGGAGUGAGGAUAUCCAAUUUAACGUACCAAUUAGGUACGGGAGAAGGCACAUGAGGAUCACCCAUGUACCGC,72.4,53.5,,
CGCUCAAUUCAGAAGGAUAGAAUCAGAAGGCGUAACAUGAGGAUCACCCAUGUAUAGAAGUGUAACGAGGAUAUGAAUUGAGCG,11.5,10.2,,
UUUUUGUCAGGAUAUGAUUAGAUCUACUUUUGUAGAUCUAAUCAGAAGGGACAUGAGGAUCACCCAUGUAGUUU,37.2,152,,
AUGAGGUUAGGAUAUACAUGAGGAUCACCCAUGUUGAAGGGUUAGGUAGGCGGAGCUGGUAGAAGGAACGGAGC,57.3,36.9,,
CCACGUCACAUUAACAUGAGGAUCACCCAUGUCUCUAGACAUGAGGAUAUGGAUCCUAAUUGGAUCCAGAAGGCAUGGACGUGG,,,1420,138

Sequence,apparent Kd [1] [nM],apparent Kd [2] [nM],apparent Kd [3] [nM],apparent Kd [4] [nM]
CACAAGUAUAACGAUUUCAAGGCACAGGAUAUGAGUGUGCACAUGAGGAUCACCCAUGUUAUAACUUAGAAGGGUGACCAUCGC,,,402,433
CUAGUACAUGAGGAUCACCCAUGUCAGGAUAUUGGAUAUGACAUGGAAAACAUGUUAACAAGAAGGGACUAUAG,245,209,,
UCGAUUAUACAAGGAUAUCAAUUGUAAUUGAGACUUACAUGAGGAUCACCCAUGUUAAUAUUUUUUGAGAAGGUGUAUUUUCAG,,,47.3,26.8
CACCGUAACAGAGGAUAUGAUACAUGAGGAUCACCCAUGUAAUAAAUGAGAAUUUCGAAUGUACCUCAGAAGGCUGGAACCGGC,45.7,96.6,,
CUUUUGUGAGGAUAUCAGUAGUAAUAAAAUAAAAUUACUACUGAGAAGGCACAUGAGGAUCACCCAUGUUCCUC,40,182,,
UGGUCAUGAUCAGGAUAUUAACAUGGGCUACAUUAAGAAGGGAUAGUGAGAUACGAACAUGAGGAUCACCCAUGUUGUGUUGUU,,,26.8,21.2
AGCCCUGACGUCAGGAUAUCCGGCCAAUAGGCCAAGGAGAAGGGACAUGAGGAUCACCCAUGUGCUUGGGUCCG,23.7,37,,
GCGUAAUAGGUGUAGCUAGUCGUGCAAGAAGGGUGGUGAACAUGAGGAUCACCCAUGUGGUCAGUACAGGAUAUUGCUAUACGA,,,561,162
CUUUUGUGAGGAUAUCAGUUGUAAAAAAAUAAAAUUACUACUGAGAAGGCACAUGAGGAUCACCCAUGUUCCUC,35,140,,
AGUUAAUAUCGAGGAUAUCCUCAUAGACAUGAGGAUCACCCAUGUUAACAUGGAGAAGGCGAUAUUAACAGCAUGUUACAUGCA,,,231,26.8
AGUCGGAGCAGAGGAUAUACAUGAGGAUCACCCAUGUAAAUGAAUGAAGCCUGGAAACAGGCAAUGUAGAAGGCUGCUCCGACA,17.6,54.2,,
CCAGAUAUGUAAGGAUAUAUAGUGGAAUACACUAUAGAAGGUAUGUGAGAACAUGAGGAUCACCCAUGUCAUUGGAUAUCUGGA,,,37.1,39.3
CUGUACAUAUCAGGAUAUCUAUUUCCUACAUGAGGAUCACCCAUGUAGGUGAUCACCCAAGUAAAGGAGAAGGGAUAUGUAUAG,,,66.4,23.7
AAGGAGUGAGGAUAUGCGCGGGCACGCUCUAAAUAAGAAAGACAUGAGGAUCACCCAUGUAGAAGGCACAAUAA,19.9,32.5,,
GUUGCUACUGAGGAUAUUAUUCUACCCGACUGAUAAGAAGGCAGUACAUGAGGAUCACCCAUGUGGGUAGCCAG,16.7,22.5,,
GCCAUCACAUGAGGAUAUGCUCGGGUUUCCCGAGCAGAAGGCAUGUCAUAGGACAUGAGGAUCACCCAUGUAGUUAAGAUGGCA,,,507,17.1
GCUGGUCAAGGAUAUGCAAUCGUGCUUCGGCACGUAAGAUCACAUGAGGAUCACCCAUGUAGAAGGUGACCAGC,22.5,59.8,,
UCAAGAAGGCAGAAGGGUCCUCACAUGAGGAUCACCCAUGUAGAUAUGGAUAGGAUAUGUCUAGAGAAGUGUUGCUCUAAGGGU,,,1050,159
CCAGGCUUCGAGAAGGACAUGAGGAUCACCCAUGUGCGUGUGAAGCAGCCGUGAGGCUGCAUCAUGUAGGAUAUCGGAGUCUGG,71.9,499,,
UUGCAGUGCGGGUAGGAUAUGUAGGGUGGUACAUGAGGAUCACCCAUGUAUCCACCCUUCGACCGGCAGAAGGGCCUGUCACCGC,,,15.2,14.8
CGAUAAAGCUGAGGAUAUGAGAAUAGAAAGAAAUCAGAAGGCAGACAUGAGGAUCACCCAUGUGAGUUCUCGAGAUUACAUGGU,250,529,,
GGUGCAUGUGAGAAGGCGAUCAUGAAACAUGAUCGAGGAUAUCAUGUAAACAUGAGGAUCACCCAUGUAUGGGAAAAGUGCACC,,,97.9,10.1
GGAUGCCGCUCAGGAUAUGUGGGUUGUCUAGUAUCUAGAUUCCACAUGAGGAUCACCCAUGUAACACAGAAGGGAGAUGGUGAU,,,526,23.2
GCACAUGAGGAUCACCCAUGUCGGGAGGAUAUCUAGGCUGGGCGAUGCUAGGGCGGCCUCUGCUUAGAGAAGGCCCAUAAAAUC,,,197,33.4
UAAUAUUUAUGAUAUUAUUACAUUAGAAGGCUAGACAUGUGGAUACAUGAGGAUCACCCAUGUAUAGAGGAUAUAGACAUAUAG,25.8,42.6,,
AGCAUGUGAGGAUAUGCGGACUCCAGUAAAUCUGAAGUCCAGUAGAAGGCACAUGAGGAUCACCCAUGUGAUAA,92.9,112,,
AUUGAGAUAGCGAUAUGAUCGAGAGAUCAUGUCGCUAAGUUUAGAAGGACAUGAGGAUCACCCAUGUAGGAUAUGGGAGUAGAA,,,128,57.5
